{"data": "Experimental data of several laboratories", "cell line": "NCI-H226", "observed": "cell growth or viability", "note": "Each line is one published result; the experiments were not run side by side."}
{"SMILES": "CC(=O)O[C@H]1C(=O)[C@@]2(C)[C@H]([C@H](OC(=O)c3ccccc3)[C@]3(O)C[C@H](OC(=O)[C@H](O)[C@@H](NC(=O)c4ccccc4)c4ccccc4)C(C)=C1C3(C)C)[C@]1(OC(C)=O)CO[C@@H]1C[C@@H]2O", "technique": "SRB", "quantity": "IC50", "result": "4.3 nM"}
{"SMILES": "O=C1NCCc2[nH]c(-c3ccncc3)cc21", "quantity": "IC50", "result": "> 10000 nM"}
{"SMILES": "CCCc1n(Cc2ccc3ccccc3n2)cc[n+]1Cc1ccc2ccccc2c1", "technique": "SRB", "quantity": "TGI", "result": "7600 nM"}
{"SMILES": "COc1ccc(C(=O)/C=C/c2ccccc2Br)cc1S(N)(=O)=O", "technique": "SRB", "tested at": "10 µM", "quantity": "inhibition", "result": "79%"}
{"SMILES": "O=c1[nH]cc(S(=O)(=O)Nc2cccc(-c3nnc(-c4cccc(Cl)c4)o3)c2)c(=O)[nH]1", "technique": "MTT", "time": "24 h", "quantity": "IC50", "result": "7700 nM"}
{"SMILES": "COc1ccc(-c2ccc(-c3ccc(C(=N)N)nc3)s2)cc1Cl", "technique": "SRB", "quantity": "GI50", "result": "1920 nM"}
{"SMILES": "CCCCC[C@H](O)CC(=O)CCc1ccc(O)c(OC)c1", "technique": "SRB", "quantity": "IC50", "result": "145000 nM"}
{"SMILES": "Cc1n(Cc2ccc3ccccc3n2)cc[n+]1Cc1ccc2ccccc2c1", "technique": "SRB", "quantity": "TGI", "result": "10900 nM"}
{"SMILES": "COc1ccc(C(=O)/C=C/c2cccc(Cl)c2)cc1S(N)(=O)=O", "technique": "SRB", "time": "48 h", "quantity": "GI50", "result": "2800 nM"}
{"SMILES": "COc1ccc(-c2ccc(-c3ccc(C(=N)N)nc3)s2)cc1", "technique": "SRB", "quantity": "GI50", "result": "1810 nM"}
{"SMILES": "CCc1n(Cc2ccc3ccccc3n2)cc[n+]1Cc1ccc2ccccc2c1", "technique": "SRB", "quantity": "TGI", "result": "4870 nM"}
{"SMILES": "COc1ccc(C(=O)/C=C/c2cc3c(cc2Br)OCO3)cc1S(N)(=O)=O", "technique": "SRB", "time": "48 h", "quantity": "GI50", "result": "2800 nM"}
{"SMILES": "CCc1n(Cc2ccc3ccccc3n2)cc[n+]1Cc1ccc2ccccc2n1", "technique": "SRB", "quantity": "TGI", "result": "30800 nM"}
{"SMILES": "COc1ccc(C(=O)/C=C/c2cccc(Br)c2)cc1S(N)(=O)=O", "technique": "SRB", "tested at": "10 µM", "quantity": "inhibition", "result": "83%"}
{"SMILES": "COc1cccc(Oc2ccccc2NC(=O)CNC(=O)c2cccc3ccccc23)c1", "technique": "SRB", "time": "48 h", "quantity": "GI50", "result": "2510 nM"}
{"SMILES": "COc1ccc(C(=O)/C=C/c2ccc3ccccc3c2)cc1S(N)(=O)=O", "technique": "SRB", "time": "48 h", "quantity": "GI50", "result": "2300 nM"}
{"SMILES": "Cc1cc(C)n(C(=S)[S][Au][PH](CCCCCC[PH]([Au][S]C(=S)n2nc(C)cc2C)(c2ccccc2)c2ccccc2)(c2ccccc2)c2ccccc2)n1", "technique": "SRB", "quantity": "GI50", "result": "2520 nM"}
